# Measured values of several laboratories.
# Compare with care: the assays were run in different laboratories.
# Cell line: A549
# Read-out: cell growth or viability
SMILES,method,time,IC50
Nc1ccc(Cl)c[n+]1[Pt-2]([Cl])([Cl])[n+]1cc(Cl)ccc1N,MTT,24 h,8.6 µM
COc1c(C)cnc(COc2ccc(NC(=O)Nc3ccc(Cl)cc3)cc2)c1C,MTT,72 h,13.7 µM
CCCCC[C@H](O)CC(=O)CCc1ccc(O)c(OC)c1,SRB,,208 µM
Cc1ccc(C)n1-c1ccc(-c2nnc(S)s2)cc1,MTT,72 h,223 µM
Cc1c(OCC(F)(F)F)ccnc1COc1ccc(NC(=O)Nc2cccc(C(F)(F)F)c2)cc1,MTT,72 h,2.65 µM
C=CC(=O)Nc1cc(Nc2nc(N3CCc4sccc4C3)c3cccnc3n2)c(OC)cc1N1CCN(C(C)=O)CC1,MTT,,> 50 µM
Brc1ccc(Nc2nc(N/N=C\c3c[nH]c4ccccc34)nc(Nc3ccccc3)n2)cc1,SRB,72 h,11.6 µM
CS(=O)(=O)c1ccc(-n2cc(/C=N/N=c3\[nH]c(-c4ccc([N+](=O)[O-])cc4)cs3)c(-c3ccc(Br)cc3)n2)cc1,MTT,48 h,68.7 µM
COc1cc([C@@H]2c3cc4c(cc3[C@@H](O[C@@H]3O[C@@H]5CO[C@@H](C)O[C@H]5[C@H](O)[C@H]3O)[C@H]3COC(=O)[C@H]23)OCO4)cc(OC)c1O,fluorescence,48 h,4.1 µM
Nc1ccn([C@@H]2O[C@H](CO)[C@@H](O)C2(F)F)c(=O)n1,CCK-8,72 h,0.0151 µM
COc1ccccc1/C=C/CNCC(O)COc1ccc2ccccc2c1 (stereo not shown),CCK-8,72 h,17.1 µM
COc1cc(N(C)CCN(C)C)c(NC(=O)/C=C/C(C)C)cc1Nc1nc(N2CCc3sccc3C2)c2sccc2n1,MTT,,> 50 µM
COc1cc2ncnc(Nc3ccc(F)c(Cl)c3)c2cc1NC(=O)N/N=C/CN1CCN(C)CC1,MTT,72 h,6.6 µM
COc1cccc2c1C(=O)c1c(O)c3c(c(O)c1C2=O)C[C@@](O)(C(=O)CO)C[C@@H]3O[C@H]1C[C@H](N)[C@H](O)[C@H](C)O1,MTT,24 h,> 100 µM
COc1ccccc1OCCNCC(O)COc1cccc2[nH]c3ccccc3c12 (stereo not shown),CCK-8,72 h,22.9 µM
C=CC(=O)Nc1cc(Nc2nc(N3CCc4sccc4C3)c3cccnc3n2)c(OC)cc1N1CCN(CC)CC1,MTT,,1.42 µM
O=C(NC(=S)NCCCNC(=S)NC(=O)c1ccc2ccccc2c1)c1ccc2ccccc2c1,,48 h,2.41 µM
O=C(Nc1nnc(-c2cc3ccccc3[nH]2)s1)c1cc2c([nH]c3ccccc32)c(-c2ccc(F)cc2)n1,MTT,72 h,3.64 µM
Cc1ccc(C)n1-c1ccc(-c2nnc(-c3ccc(Br)cc3)[nH]2)cc1,MTT,72 h,225 µM
NNc1nc(Nc2ccccc2)nc(Nc2ccc(Br)cc2)n1,SRB,72 h,> 30 µM
CC1=C(O)C(=O)C=C2C1=CC=C1[C@@]2(C)CC[C@@]2(C)[C@@H]3C[C@](C)(C(=O)OCCCCCCCO)CC[C@]3(C)CC[C@]12C,MTT,48 h,> 100 µM
O=C(N/N=C/c1cccn1CCN1CCCC1)Nc1cc2c(Nc3ccc(F)c(Cl)c3)ncnc2cc1O[C@H]1CCOC1,MTT,72 h,2.39 µM
CCOc1ccc(/C=C2\SC(=S)N(CC(=O)Nc3ccccc3)C2=O)cc1,MTT,,10.3 µM
CC1=C(O)C(=O)C=C2C1=CC=C1[C@@]2(C)CC[C@@]2(C)[C@@H]3C[C@](C)(C(=O)OCCCO)CC[C@]3(C)CC[C@]12C,MTT,48 h,4.3 µM
Oc1ncnc2cc(Nc3nc(-c4ccccc4)cs3)ccc12,MTT,,24.7 µM
COCCCOc1ccnc(COc2ccc(NC(=O)Nc3cccc(C(F)(F)F)c3)cc2)c1C,MTT,72 h,4.38 µM
CC1=C(O)C(=O)C=C2C1=CC=C1[C@@]2(C)CC[C@@]2(C)[C@@H]3C[C@](C)(C(=O)OCCCCCO)CC[C@]3(C)CC[C@]12C,MTT,48 h,> 100 µM
CCN(CC)CCNC(=O)c1c(C)[nH]c(/C=C2\C(=O)Nc3ccc(F)cc32)c1C,,72 h,4.56 µM
O=C(N/N=C/c1cccn1CCCN1CCOCC1)Nc1cc2c(Nc3ccc(F)c(Cl)c3)ncnc2cc1O[C@H]1CCOC1,MTT,72 h,5.62 µM
O=C(NC(=S)NCCNC(=S)NC(=O)c1ccc2ccccc2c1)c1ccc2ccccc2c1,,48 h,2.73 µM
O=C1Nc2ccc(Br)cc2/C1=N/NC(=O)c1cc2ccccc2[nH]1,,,16 µM
COc1cc2c(Nc3ccc(NC(=O)c4ccccc4)cc3)ncnc2cc1OCCCN1CCOCC1,MTS,48 h,3.2 µM
Cc1cc(C)cc(NC(=O)NNC(=O)c2ccc(Nc3nccc(-c4ccccn4)n3)cc2)c1,MTT,24 h,> 40 µM
CCCc1ccc(OCC(O)CNC/C=C/c2ccccc2OC)cc1 (stereo not shown),CCK-8,72 h,31.6 µM
CCCCNC(=O)NNC(=O)c1cccc(Nc2nccc(-c3ccncc3)n2)c1,MTT,24 h,30.6 µM
CCC(=O)Nc1cc(Nc2nc(N3CCc4sccc4C3)c3cccnc3n2)c(OC)cc1N1CCN(CC)CC1,MTT,,21.9 µM
Cc1ccc(NC(=O)CSc2nnc(Cn3cnc4c3c(=O)n(C)c(=O)n4C)n2-c2ccccc2)cc1C,MTT,,198 µM
O=C(/N=c1\scc(-c2ccccc2)n1C1CCCCC1)c1ccc2ccccc2c1,,48 h,16.4 µM
C=CC(=O)Nc1cc(Nc2nc(N3CCc4sccc4C3)c3cccnc3n2)c(OC)cc1N1CCSCC1,MTT,,23.9 µM
COc1ccnc(COc2ccc(NC(=O)Nc3cccc(C(F)(F)F)c3)cc2)c1OC,MTT,72 h,6.65 µM
COc1cc2ncnc(Nc3ccc(F)c(Cl)c3)c2cc1NC(=O)N/N=C/c1cccn1CCN1CCCC1,MTT,72 h,0.35 µM
CC(C)Cc1ccc(-c2nn(-c3ccc(S(C)(=O)=O)cc3)cc2/C=N/N=c2\[nH]c(-c3ccc(Br)cc3)cs2)cc1,MTT,48 h,15.3 µM
COc1ccccc1/C=C/CNCC(O)COc1ccc2ncccc2c1 (stereo not shown),CCK-8,72 h,44.3 µM
CCc1c2c(nc3ccc(OC(=O)N4CCC(N5CCCCC5)CC4)cc13)-c1cc3c(c(=O)n1C2)COC(=O)[C@]3(O)CC,SRB,72 h,9.5 µM
Cc1cccc(-n2ncc(Br)c(Br)c2=O)c1,resazurin,96 h,1.62 µM
COc1cc2ncnc(Nc3ccc(F)c(Cl)c3)c2cc1NC(=O)N/N=C/c1cccn1CCCN1CCN(C)CC1,MTT,72 h,3.23 µM
CS(=O)(=O)c1ccc(-n2cc(C=N/N=c3\[nH]c(-c4ccc(Br)cc4)cs3)c(-c3ccc([N+](=O)[O-])cc3)n2)cc1,MTT,48 h,28.4 µM
COc1cc([C@@H]2c3cc4c(cc3[C@@H](O[C@@H]3O[C@@H]5CO[C@@H](C)O[C@H]5[C@H](O)[C@H]3O)[C@H]3COC(=O)[C@H]23)OCO4)cc(OC)c1O,MTT,48 h,11.9 µM
COc1ccccc1/C=C/CNCC(O)COc1ccc2[nH]ccc2c1 (stereo not shown),CCK-8,72 h,25.4 µM
O=C(Nc1nnc(-c2cc3ccccc3[nH]2)s1)c1cc2c([nH]c3ccccc32)c(-c2ccccc2)n1,MTT,72 h,3 µM
CNC(=O)c1cc(Oc2ccc(NC(=O)Nc3ccc(Cl)c(C(F)(F)F)c3)cc2)ccn1,MTT,72 h,2.12 µM
C=CC(=O)Nc1cc(Nc2nc(N3CCc4sccc4C3)c3cccnc3n2)c(OC)cc1N1CCOCC1,MTT,,> 50 µM
O=C(N/N=C/c1cccn1CCN1CCCCC1)Nc1cc2c(Nc3ccc(F)c(Cl)c3)ncnc2cc1O[C@H]1CCOC1,MTT,72 h,3.58 µM
CN(C)c1ccc2cc(C(=O)N[C@@H](CCCNC(=N)CCl)C(=O)NCc3ccccc3)ccc2c1,,48 h,9.7 µM
COc1cccc(C(=O)O[C@@H]2CN3Cc4c(cc5c(c4OC)OCO5)[C@@]24C=C[C@H](OC)C[C@@H]34)c1,WST-1,,> 10 µM
Oc1ncnc2cc(Nc3nc(-c4ccc(C(F)(F)F)cc4)cs3)ccc12,MTT,,14.8 µM
CCCCNC(=O)NNC(=O)c1ccc(Nc2nccc(-c3ccccn3)n2)cc1,MTT,24 h,> 40 µM
COc1cc2ncnc(Nc3ccc(F)c(Cl)c3)c2cc1NC(=O)N/N=C/c1cccn1CCN(C)C,MTT,72 h,4.3 µM
